Among the data in ChEMBL document CHEMBL3045710, “Antifungal activity of 4'-(2,6,6-Trimethyl-2-cyclohexen-1-yl)-3'-butene-2'-ketoxime N-O-alkyl ethers” (2010) are EC50 and Activity values, retold here.

Structures are written as SMILES. ≈ marks a conversion by molar mass, not a printed value. Calls of active or inactive are those of the source. The calls are words filed in the database; no cut-off is given here.

The subject of assay [1] is Macrophomina phaseolina. In words: Antifungal activity against Rhizoctonia bataticola assessed as growth inhibition at 28 degC. Particulars: read-out: ED50 (the source's name). The class given is functional. The method in brief: (§1)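 Poisoned food technique on PDA: compound in acetone added to medium at 1000, 500, 250, 125, 100, 50, 25 and 10 μg/mL (final in medium). Acetone 1 mL serves as the control. A 5 mm mycelial disk from a 2-week-old colony is placed centrally. Plates are incubated at 28 °C until control growth is nearly complete. Colony diameter is measured and %inhibition = (C−T)/C×100, four replicates. ED50 is obtained by probit analysis of Abbott-corrected inhibition.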

For assay [2], the system named is Sclerotinia sclerotiorum. In words: Antifungal activity against Sclerotinia sclerotiorum assessed as growth inhibition at 28 degC. It counts as functional. The following applies: read-out: ED50 (the source's name). In short, it runs like this: as §1
Another assay relates to Athelia rolfsii. Nature of the assay: Antifungal activity against Athelia rolfsii assessed as growth inhibition at 28 degC. The class given is functional. Particulars: Agroathelia rolfsii; read-out: ED50 (the source's name). The method in brief:
as §1

In assay [3] the test system is Macrophomina phaseolina. In words: Antifungal activity against Macrophomina phaseolina assessed as growth inhibition at 28 degC. Particulars: read-out: ED50 (the source's name). It counts as functional. The method in brief: as §1
For assay [4], the system named is Sclerotinia sclerotiorum. In words: Antifungal activity against Sclerotinia sclerotiorum infected pea plants assessed as healthy plants at 0.364 mL of ai/150cm'3 measured after 21 days. The class given is functional. In short, it runs like this: (§2)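 S. sclerotiorum inoculum was grown in potato dextrose broth at 27 °C for 7 days, then in water at 20 °C for 3-4 weeks, then homogenized, filtered and sonicated. It was mixed into sieved, autoclaved compost soil and held about 25 °C for 5-7 days. Fungicide was incorporated and soil was bagged 7 days. Pea was transplanted. Symptomless plants were scored at 7, 14 and 21 days (20 plants/treatment, six trials), arcsine-square-root transformed, repeated-measures ANOVA.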

Assay [5] concerns Sclerotinia sclerotiorum. In words: Antifungal activity against Sclerotinia sclerotiorum infected pea plants assessed as healthy plants at 0.364 mL of ai/150cm'3 measured after 14 days. The class given is functional. In short, it runs like this: as §2
Assay [6] deals with Sclerotinia sclerotiorum. Nature of the assay: Antifungal activity against Sclerotinia sclerotiorum infected pea plants assessed as healthy plants at 1 % aqueous emulsion measured on day 7. The class given is functional. The method in brief:
(§3)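 Greenhouse pea assay: S. sclerotiorum inoculum grown in potato dextrose broth, homogenized and mixed into autoclaved, sieved composted soil, then incubated 5-7 days at ~25 °C. Formulated compound is applied as 1 or 5% aqueous emulsion at 5.0 mL per 150 cm3 soil and held 7 days in sealed bags. Symptoms (water-soaked spots) and symptomless plants are scored 7, 14 and 21 days after transplanting, 20 plants per treatment.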

The subject of assay [7] is Sclerotinia sclerotiorum. In words: Antifungal activity against Sclerotinia sclerotiorum infected pea plants assessed as prevention of water soaked spots at 5 % aqueous emulsion measured on day 21. It counts as functional, organism-based. The method in brief:
as §3

In assay [8] the test system is Sclerotinia sclerotiorum. In words: Antifungal activity against Sclerotinia sclerotiorum infected pea plants assessed as healthy plants at 5 % aqueous emulsion measured on day 21. It counts as functional. In short, it runs like this: as §3
The subject of assay [9] is Sclerotinia sclerotiorum. In words: Antifungal activity against Sclerotinia sclerotiorum infected pea plants assessed as healthy plants at 1 % aqueous emulsion measured on day 21. It counts as functional. In short, it runs like this: as §3

Consider `CCCCCO/N=C(C)/C=C/C1C(C)=CCCC1(C)C` (configuration not stated), for which the EC50 in the assay with Macrophomina phaseolina [1] stood at 39.2 µg/mL (≈ 141 µM); with Sclerotinia sclerotiorum [2], 32.7 µg/mL (≈ 118 µM); in the assay with Athelia rolfsii, 43.6 µg/mL (≈ 157 µM); with Macrophomina phaseolina [3], 94.8 µg/mL (≈ 342 µM).
On the same counts, the results for `CCO/N=C(C)/C=C/C1C(C)=CCCC1(C)C` (configuration not stated) are 393 µg/mL (≈ 1670 µM), 295 µg/mL (≈ 1250 µM), 410 µg/mL (≈ 1740 µM) and 732 µg/mL (≈ 3110 µM).
Regarding `CCCO/N=C(C)\C=C\C1C(C)=CCCC1(C)C` (configuration not stated), the EC50 in the assay with Macrophomina phaseolina [1] was found to be 157 µg/mL (≈ 629 µM); with Sclerotinia sclerotiorum [2] it was 220 µg/mL (≈ 881 µM); with Athelia rolfsii, 132 µg/mL (≈ 530 µM); with Macrophomina phaseolina [3] it was 236 µg/mL (≈ 945 µM).
On the same counts, the results for `CO/N=C(C)/C=C/C1C(C)=CCCC1(C)C` (configuration not stated) are 388 µg/mL (≈ 1750 µM), 442 µg/mL (≈ 2000 µM), 238 µg/mL (≈ 1070 µM) and 307 µg/mL (≈ 1380 µM).
The like results for `CC1=CCCC(C)(C)C1/C=C/C(C)=N\OCCC(C)C` (configuration not stated) were, in that order, 125 µg/mL (≈ 452 µM), 375 µg/mL (≈ 1350 µM), 367 µg/mL (≈ 1320 µM) and 625 µg/mL (≈ 2250 µM).
The like results for `CC1=CCCC(C)(C)C1/C=C/C(C)=N/OC(C)C` (configuration not stated) were, in that order, 56.6 µg/mL (≈ 227 µM), 182 µg/mL (≈ 729 µM), 35.5 µg/mL (≈ 142 µM) and 126 µg/mL (≈ 505 µM).
Turning to `CCCCCCCO/N=C(C)/C=C/C1C(C)=CCCC1(C)C` (configuration not stated), the EC50 is 919 µg/mL (≈ 3010 µM) in the assay on Macrophomina phaseolina [1], 392 µg/mL (≈ 1280 µM) with Sclerotinia sclerotiorum [2], 975 µg/mL (≈ 3190 µM) in the assay with Athelia rolfsii and 717 µg/mL (≈ 2350 µM) in the assay on Macrophomina phaseolina [3].
On to `CCCO/N=C(C)/C=C/C1C(C)=CCCC1(C)C` (configuration not stated), for which the EC50 is 32.4 µg/mL (≈ 130 µM) in the assay with Macrophomina phaseolina [1], 257 µg/mL (≈ 1030 µM) with Sclerotinia sclerotiorum [2], 101 µg/mL (≈ 406 µM) in the assay with Athelia rolfsii and 181 µg/mL (≈ 727 µM) in the assay with Macrophomina phaseolina [3].
On the same counts, the results for `CCCCO/N=C(C)/C=C/C1C(C)=CCCC1(C)C` (configuration not stated) are 67.9 µg/mL (≈ 258 µM), 107 µg/mL (≈ 408 µM), 113 µg/mL (≈ 430 µM) and 101 µg/mL (≈ 382 µM).
On the same counts, the results for `CCCCCCO/N=C(C)/C=C/C1C(C)=CCCC1(C)C` (configuration not stated) are 895 µg/mL (≈ 3070 µM), 428 µg/mL (≈ 1470 µM), 573 µg/mL (≈ 1970 µM) and 751 µg/mL (≈ 2580 µM).
On the same counts, the results for `CC1=CCCC(C)(C)C1/C=C/C(C)=N\OCC(C)C` (configuration not stated) are 58.7 µg/mL (≈ 223 µM), 79 µg/mL (≈ 300 µM), 47.6 µg/mL (≈ 181 µM) and 101 µg/mL (≈ 383 µM).
Take `CCCCCCCCO/N=C(C)\C=C\C1C(C)=CCCC1(C)C` (configuration not stated): the EC50 in the assay on Macrophomina phaseolina [1] was 1610 µg/mL (≈ 5050 µM); in the assay on Sclerotinia sclerotiorum [2], 584 µg/mL (≈ 1830 µM); with Athelia rolfsii it was 1360 µg/mL (≈ 4250 µM); in the assay on Macrophomina phaseolina [3] it was 1110 µg/mL (≈ 3470 µM).
On the same counts, the results for `CCCCCCO/N=C(C)\C=C\C1C(C)=CCCC1(C)C` (configuration not stated) are 327 µg/mL (≈ 1120 µM), 244 µg/mL (≈ 837 µM), 912 µg/mL (≈ 3130 µM) and 963 µg/mL (≈ 3300 µM).
On the same counts, the results for `CO/N=C(C)\C=C\C1C(C)=CCCC1(C)C` (configuration not stated) are 413 µg/mL (≈ 1870 µM), 517 µg/mL (≈ 2340 µM), 259 µg/mL (≈ 1170 µM) and 311 µg/mL (≈ 1400 µM).
Consider `CC1=CCCC(C)(C)C1/C=C/C(C)=N\OC(C)C` (configuration not stated), for which the EC50 is 116 µg/mL (≈ 467 µM) in the assay on Macrophomina phaseolina [1], 190 µg/mL (≈ 764 µM) in the assay on Sclerotinia sclerotiorum [2], 129 µg/mL (≈ 517 µM) in the assay on Athelia rolfsii and 198 µg/mL (≈ 794 µM) with Macrophomina phaseolina [3].
On the same counts, the results for `CCO/N=C(C)\C=C\C1C(C)=CCCC1(C)C` (configuration not stated) are 246 µg/mL (≈ 1050 µM), 261 µg/mL (≈ 1110 µM), 415 µg/mL (≈ 1760 µM) and 394 µg/mL (≈ 1670 µM).
On the same counts, the results for `CCCCCCCO/N=C(C)\C=C\C1C(C)=CCCC1(C)C` (configuration not stated) are 566 µg/mL (≈ 1850 µM), 419 µg/mL (≈ 1370 µM), 956 µg/mL (≈ 3130 µM) and 1090 µg/mL (≈ 3570 µM).
Take `CCCCCCCCCCO/N=C(C)/C=C/C1C(C)=CCCC1(C)C` (configuration not stated): the EC50 turned out to be 1940 µg/mL (≈ 5590 µM) in the assay with Macrophomina phaseolina [1], 681 µg/mL (≈ 1960 µM) in the assay on Sclerotinia sclerotiorum [2], 842 µg/mL (≈ 2420 µM) in the assay with Athelia rolfsii and 957 µg/mL (≈ 2750 µM) with Macrophomina phaseolina [3].
On the same counts, the results for `CCCCCCCCO/N=C(C)/C=C/C1C(C)=CCCC1(C)C` (configuration not stated) are 1090 µg/mL (≈ 3430 µM), 837 µg/mL (≈ 2620 µM), 1040 µg/mL (≈ 3250 µM) and 824 µg/mL (≈ 2580 µM).
`CC1=CCCC(C)(C)C1/C=C/C(C)=N/OCC(C)C` (configuration not stated): the EC50 in the assay with Macrophomina phaseolina [1] amounted to 50.6 µg/mL (≈ 192 µM); with Sclerotinia sclerotiorum [2], 94.1 µg/mL (≈ 357 µM); in the assay with Athelia rolfsii, 45.2 µg/mL (≈ 172 µM); in the assay with Macrophomina phaseolina [3] it was 103 µg/mL (≈ 391 µM).
Take `CCCCCCCCCCO/N=C(C)\C=C\C1C(C)=CCCC1(C)C` (configuration not stated): the EC50 worked out at 2060 µg/mL (≈ 5920 µM) in the assay with Macrophomina phaseolina [1], 477 µg/mL (≈ 1370 µM) with Sclerotinia sclerotiorum [2], 1110 µg/mL (≈ 3190 µM) with Athelia rolfsii and 1760 µg/mL (≈ 5060 µM) in the assay on Macrophomina phaseolina [3].
On to `CCCCO/N=C(C)\C=C\C1C(C)=CCCC1(C)C` (configuration not stated), for which the EC50 was 114 µg/mL (≈ 431 µM) with Macrophomina phaseolina [1], 164 µg/mL (≈ 621 µM) in the assay with Sclerotinia sclerotiorum [2], 88.9 µg/mL (≈ 337 µM) in the assay with Athelia rolfsii and 174 µg/mL (≈ 660 µM) in the assay on Macrophomina phaseolina [3].
With `COC(=O)Nc1nc2ccccc2[nH]1` [CARBENDAZIM], the Activity with Sclerotinia sclerotiorum [4] is reported as 75%; in the assay on Sclerotinia sclerotiorum [5] it was 80%.
Consider `CCCCCO/N=C(C)\C=C\C1C(C)=CCCC1(C)C` (configuration not stated), for which the EC50 in the assay on Macrophomina phaseolina [1] was 57.6 µg/mL (≈ 207 µM); with Sclerotinia sclerotiorum [2] it was 21.4 µg/mL (≈ 77.1 µM); in the assay on Athelia rolfsii, 41.6 µg/mL (≈ 150 µM); in the assay with Macrophomina phaseolina [3] it was 31.1 µg/mL (≈ 112 µM). In addition, the Activity with Sclerotinia sclerotiorum [6] is given as 65%; in the assay with Sclerotinia sclerotiorum [8], >90%; in the assay with Sclerotinia sclerotiorum [9], 40%. In addition, the result with Sclerotinia sclerotiorum [7] was Active.
On to `CC1=CCCC(C)(C)C1/C=C/C(C)=N/OCCC(C)C` (configuration not stated), for which the EC50 in the assay with Macrophomina phaseolina [1] was determined as 723 µg/mL (≈ 2600 µM); with Sclerotinia sclerotiorum [2], 273 µg/mL (≈ 986 µM); with Athelia rolfsii, 257 µg/mL (≈ 927 µM); with Macrophomina phaseolina [3] it was 666 µg/mL (≈ 2400 µM).
